Measured values of several laboratories.
Protocols differ between the studies behind these lines.
Effect on: metabolic stability
Species: human

| SMILES | sample | tested at | pH | half-life [min] |
| --- | --- | --- | --- | --- |
| CNC(C)Cc1ccc2nonc2c1 (stereo not drawn) | liver microsomes | 0.5 µM |  | > 150 |
| C[C@]12CC[C@H]3[C@@H](CC=C4CC(O)CC[C@@]43CO)[C@@H]1CCC2O (stereo partly drawn) | liver microsomes |  |  | 73.6 |
| CC(C)C[C@H](NC(=O)[C@H](Cc1ccccc1)NC(=O)[C@H](Cc1ccccc1)NC(=O)Cc1ccc(-c2ccccc2)cc1)C(=O)N[C@@H](CCCCN)C(=O)N[C@@H](CCCNC(=N)N)C(=O)N[C@H](C(=O)N[C@@H](Cc1c[nH]c2ccccc12)C(=O)N[C@@H](CCCCN)C(=O)N[C@@H](CCCNC(=N)N)C(=O)O)C(C)C | liver microsomes | 1 µM |  | 22.8 |
| C[C@]12CC[C@H]3[C@@H](CCC4=CC(=O)CC[C@@]43C)[C@@H]1CC[C@@H]2O | hepatocytes | 1 µM |  | 6.51 |
| CC[C@H](C)[C@H](NC(=O)[C@H](CC(=O)O)NC(=O)[C@H](CS)NC(=O)[C@H](CCCCN)NC(=O)[C@H](CS)NC(=O)[C@H](CCSC)NC(=O)[C@@H]1CCCN1C(=O)[C@H](CCC(N)=O)NC(=O)[C@@H]1CCCN1C(=O)[C@H](CCCNC(=N)N)NC(=O)[C@H](CCCNC(=N)N)NC(=O)[C@H](CCCNC(=N)N)NC(=O)[C@H](CCCNC(=N)N)NC(=O)[C@H](CCC(N)=O)NC(=O)[C@H](CCCNC(=N)N)NC(=O)[C@H](CCCNC(=N)N)NC(=O)[C@H](CCCCN)NC(=O)[C@H](CCCCN)NC(=O)[C@H](CCCNC(=N)N)NC(=O)CN)C(=O)N[C@@H](CC(C)C)C(=O)N[C@@H](CCCCN)C(=O)N[C@@H](C)C(=O)O | liver microsomes | 1 µM |  | 6 |
| CONC(=O)[C@H]1[C@@H](O)[C@@]2(O)c3c(OC)cc(OC)cc3O[C@@]2(c2ccc(OC)cc2)[C@@H]1c1ccccc1 | liver microsomes |  |  | 120 |
| CNC(C)Cc1ccc2nsnc2c1 (stereo not drawn) | liver microsomes | 0.5 µM |  | 53 |
| COc1ccc([C@@]23Oc4cc(OC)cc(OC)c4[C@@]24N=C(C2CC2)N[C@@]4(O)[C@H](C(=O)N(C)OC)[C@H]3c2ccccc2)cc1 | liver microsomes | 1 µM | pH 7.4 | 18.3 |
| C[C@]12CC[C@H]3[C@@H](CCC4=CC(=O)CC[C@@]43C)[C@@H]1CC[C@@H]2O | liver microsomes | 10 µM | pH 7.4 | 19.3 |
